Results from publication PMC4656071 (Biochemical pharmacology, 2015).
Values belong to the compound of their own block, whether it stands above or below them.

What was measured:
sEH = details: cited from earlier work
Human sEH = molecular target: T1, Human sEH (Homo sapiens, UniProt P34913); experiment: sEH activity assay; assay type: biochemical; details: fluorescent assay for sEH inhibition, from Table 3 (human and mouse sEH)
T1 sequence (P34913 1-555): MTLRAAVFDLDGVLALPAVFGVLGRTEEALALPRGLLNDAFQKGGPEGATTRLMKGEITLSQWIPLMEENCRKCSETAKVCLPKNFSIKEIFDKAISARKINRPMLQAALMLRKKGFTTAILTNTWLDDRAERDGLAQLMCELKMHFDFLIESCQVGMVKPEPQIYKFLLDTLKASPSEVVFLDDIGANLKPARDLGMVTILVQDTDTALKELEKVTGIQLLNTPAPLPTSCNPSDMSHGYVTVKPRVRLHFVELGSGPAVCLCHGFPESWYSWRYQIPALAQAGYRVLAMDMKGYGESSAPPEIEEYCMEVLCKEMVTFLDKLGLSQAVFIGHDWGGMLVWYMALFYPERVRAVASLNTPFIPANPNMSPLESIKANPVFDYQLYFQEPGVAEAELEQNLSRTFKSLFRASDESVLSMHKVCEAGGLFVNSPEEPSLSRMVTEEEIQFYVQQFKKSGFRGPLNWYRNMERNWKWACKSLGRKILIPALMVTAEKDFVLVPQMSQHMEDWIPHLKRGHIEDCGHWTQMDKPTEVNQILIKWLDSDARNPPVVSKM

[1] = animal models; cited from earlier work
CYP3A4 = experiment: Recombinant human CYPs incubation, CYP3A4; assay type: in vitro ADME; details: 1 μM AEPU, 20 pmol/ml CYP, 30 min
Outline: (§1)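 Recombinant human CYPs (20 pmol/ml) with 1 μM test compound in 100 mM sodium phosphate pH 7.4, preincubated 5 min at 37 °C. NADPH-generating system added; incubated 0 and 30 min. Stopped with 200 nM internal standard in methanol; LC-MS/MS. Metabolites compared as response-area ratio to internal standard.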

CYP 3A4 = assay type: in vitro ADME, human; details: 10 uM ketoconazole, 30 min, 37°C
[2] = assay type: in vitro ADME, rat, human; details: incubated in vitro without NADPH
[3] = 5 mg/kg for mouse and rat, 0.3 mg/kg for dog; cited from earlier work
[4] = Blood level-time course of AEPU and its metabolites after oral dosing in mice; assay type: in vivo, male swiss webster mice
CYP2D6 = experiment: Recombinant human CYPs incubation, CYP2D6; assay type: in vitro ADME; details: 1 μM AEPU, 20 pmol/ml CYP, 30 min
Outline: as §1

[5] = In vivo metabolism study of AEPU, rat urine by LC-MS; set-up: species or system rat (Sprague Dawley); details: rats, oral 10 mg/kg AEPU, urine 24 h after treatment

Structure (SMILES): O=C(O)CCCNC(=O)NC12CC3CC(CC(C3)C1)C2 [4-(3-adamantan-1-yl-ureido)butanoic acid]
- inhibitory potency on sEH (in words) (sEH): very weak

- potency lower compared to AEPU (Human sEH): 30–100 fold
Structure (SMILES): CCOCCOCCOCCCCCNC(=O)NC12CC3CC(CC(O)(C3)C1)C2 [M2]

- role of CYP3A4 in the in vitro metabolism of AEPU (CYP3A4): major enzyme
- metabolism of AEPU in human liver S9 fraction with ketoconazole (CYP 3A4): ceased
- metabolite formation in vitro without NADPH [2]: failed to generate metabolites
- metabolism in vivo (in words) ([4]; oral 10 mg/kg, multiple metabolites observed after 30 minutes): metabolized rapidly
- role of CYP2D6 in the in vitro metabolism of AEPU (CYP2D6): minor enzyme
Structure (SMILES): CCOCCOCCOCCCCCNC(=O)NC12CC3CC(CC(C3)C1)C2 [AEPU, 1-adamantan-1-yl-3-(5-(2-(2-ethoxyethoxy)ethoxy)pentyl)urea]
- blood level of AEPU through the whole time course [1]: undetectable
- area under curve after oral administration, comparison of species [3]: largest area under curve for dog, and then rat, while under detection limitation for mouse

Structure (SMILES): O=C(O)CCNC(=O)NC12CC3CC(CC(C3)C1)C2 [M15, 3-(3-adamantyl-ureido)-propanoic acid]
- occurrence in rat urine [5]: major metabolite
- blood level 6 hours post administration ([4]; oral 10 mg/kg AEPU, mouse whole blood, 6 hours): under the detection limitation
